Published values of several laboratories.
Protocols differ between the studies behind these lines. ≈ marks a conversion by molar mass, not a printed value.
Organism: Staphylococcus aureus

SMILES | observed | method | strain | concentration | setting | quantity | value
COC(=O)c1cc(-c2cccc(NC(=O)Nc3ccc(C(F)(F)F)cc3)c2)on1 | microbial growth | broth dilution | ATCC29213 |  |  | MIC | 8 to 16 µg/mL (≈ 19.7 to 39.5 µM)
CCOc1cc(-c2nc3ccccc3[nH]2)ccc1O | microbial growth | broth dilution | ATCC43300 MRSA |  | drug-resistant strain | MIC | 256 µg/mL (≈ 1010 µM)
O=C(O)c1cn(C2CC2)c2cc(N3CCNCC3)c(F)cc2c1=O | microbial growth |  | ATCC29213 |  |  | IC50 | 0.13 µg/mL (≈ 0.392 µM)
COC(=O)c1cc(-c2cccc(NC(=S)Nc3ccc(F)c(Cl)c3)c2)on1 | microbial growth | broth dilution | ATCC29213 |  |  | MIC | > 64 µg/mL
C=CCn1c(-c2ccc(Cl)c(Cl)c2)nc2ccccc21 | microbial growth | broth dilution | ATCC43300 MRSA |  | drug-resistant strain | MIC | 64 µg/mL (≈ 211 µM)
COC(=O)c1cc(-c2cccc(NC(=S)Nc3ccc(F)cc3)c2)on1 | microbial growth | broth dilution | ATCC29213 |  |  | MIC | > 64 µg/mL
O[C@]12C=C(c3nccc4c3[nH]c3ccccc34)[C@@H]3CCN(CCCC/C=C\CC1)C[C@@]31C[C@@H]3/C=C\CCCCN3[C@H]12 | microbial growth |  | MRSA |  | drug-resistant strain | IC50 | 0.7 µg/mL (≈ 1.28 µM)
COC(=O)c1cc(-c2cccc(NC(=O)Nc3ccc(Cl)c(C(F)(F)F)c3)c2)on1 | microbial growth | broth dilution | ATCC29213 |  |  | MIC | > 64 µg/mL
O=C(O)c1cn(C2CC2)c2cc(N3CCNCC3)c(F)cc2c1=O | microbial growth | broth dilution | ATCC43300 MRSA |  | drug-resistant strain | MIC | 16 µg/mL (≈ 48.3 µM)
CC1(C)S[C@@H]2[C@H](NC(=O)[C@H](N)c3ccccc3)C(=O)N2[C@H]1C(=O)O | microbial growth | well diffusion | ATCC25923 | 60000 µg/mL |  | inhibition zone | 35 mm
CC1(c2ccccc2O)Nn2c(nc(-c3ccc(Cl)cc3)c(C#N)c2=O)N1C(Cc1c[nH]c2ccccc12)C(=O)O (stereo not shown) | microbial killing |  |  |  | drug-resistant strain | MBC | 100 µg/mL
COc1ccc(-c2nc3ccccc3[nH]2)cc1OC | microbial growth | broth dilution | ATCC43300 MRSA |  | drug-resistant strain | MIC | 256 µg/mL (≈ 1010 µM)
CC1(C)CC[C@]2(C(=O)O)CC[C@]3(C)C(=CC[C@@H]4[C@@]5(C)CC[C@H](O)C(C)(C)[C@@H]5CC[C@]43C)[C@@H]2C1 | microbial growth |  | USA300 |  |  | MIC | 256 µg/mL (≈ 561 µM)
CN[C@H](CC(C)C)C(=O)N[C@H]1C(=O)N[C@@H](CC(N)=O)C(=O)N[C@H]2C(=O)N[C@H]3C(=O)N[C@H](C(=O)N[C@H](C(=O)O)c4cc(O)cc(O)c4-c4cc3ccc4O)[C@H](O)c3ccc(c(Cl)c3)Oc3cc2cc(c3O[C@@H]2O[C@H](CO)[C@@H](O)[C@H](O)[C@H]2O[C@H]2C[C@](C)(N)[C@H](O)[C@H](C)O2)Oc2ccc(cc2Cl)[C@H]1O | microbial killing | broth dilution | NRS107 |  |  | MBC | 1 µM
O=[N+]([O-])c1ccc(-c2nc3ccccc3[nH]2)cc1 | microbial growth | broth dilution | ATCC43300 MRSA |  | drug-resistant strain | MIC | 256 µg/mL (≈ 1070 µM)
COC(=O)c1cc(-c2cccc(NC(=O)Nc3ccc(F)cc3)c2)on1 | microbial growth | broth dilution | ATCC29213 |  |  | MIC | > 64 µg/mL
O=C(O)c1cn(C2CC2)c2cc(N3CCNCC3)c(F)cc2c1=O | microbial killing |  |  |  |  | MBC | 19 µM
COC(=O)c1cc(-c2cccc(NC(=O)Nc3ccc(OC)cc3)c2)on1 | microbial growth | broth dilution | ATCC29213 |  |  | MIC | > 64 µg/mL
CSc1ccc(-c2nc3ccc(C)cc3[nH]2)cc1 | microbial growth | broth dilution | ATCC43300 MRSA |  | drug-resistant strain | MIC | 32 µg/mL (≈ 126 µM)
